Assay [1] deals with Mast/stem cell growth factor receptor Kit (Homo sapiens), P10721 [V559D,T670I]. The assay can be described thus: Competitive binding affinity to KIT V559D/T670I double mutant (unknown origin) at 10 uM in presence of ATP relative to control.
Assay [2] has as its system Epidermal growth factor receptor (Homo sapiens), P00533 [G719S]. Kind of assay: Competitive binding affinity to EGFR G719S mutant (unknown origin) at 10 uM in presence of ATP relative to control. Summed up:
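In vitro ATP-site competition binding assay, part of profiling against a diverse panel of 128 kinases. Each compound was tested at a single concentration of 10 µM. Kinome selectivity was summarized as S15 selectivity scores.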

In assay [3] the target is Serine/threonine-protein kinase PAK 2 (Homo sapiens) (UniProt Q13177). The assay can be described thus: Competitive binding affinity to PAK2 (unknown origin) at 10 uM in presence of ATP relative to control. Summed up:
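In vitro ATP-site competition binding assay across a diverse panel of 128 kinases, with compound tested at a single concentration. Kinase selectivity scores (S15) were calculated from the panel profiles.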

The target in assay [4] is T1, Myosin light chain kinase family member 4 (Homo sapiens) (UniProt Q86YV6).
T1 sequence (whole entry): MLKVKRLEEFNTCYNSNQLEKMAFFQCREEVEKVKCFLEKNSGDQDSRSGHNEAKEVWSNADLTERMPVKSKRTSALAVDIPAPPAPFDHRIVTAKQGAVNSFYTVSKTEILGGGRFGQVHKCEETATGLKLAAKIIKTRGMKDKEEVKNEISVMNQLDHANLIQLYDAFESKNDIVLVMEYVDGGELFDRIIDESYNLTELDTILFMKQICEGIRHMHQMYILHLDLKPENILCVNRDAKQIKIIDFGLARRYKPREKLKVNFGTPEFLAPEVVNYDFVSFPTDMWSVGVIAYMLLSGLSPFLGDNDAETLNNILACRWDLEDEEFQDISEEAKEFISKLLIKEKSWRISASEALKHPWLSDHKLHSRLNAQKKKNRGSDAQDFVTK
The assay can be described thus: Competitive binding affinity to SgK085 (unknown origin) at 10 uM in presence of ATP relative to control.

In assay [5] the target is T2, Serine/threonine-protein kinase RIO1 (Homo sapiens) (UniProt Q9BRS2).
T2 sequence (whole entry): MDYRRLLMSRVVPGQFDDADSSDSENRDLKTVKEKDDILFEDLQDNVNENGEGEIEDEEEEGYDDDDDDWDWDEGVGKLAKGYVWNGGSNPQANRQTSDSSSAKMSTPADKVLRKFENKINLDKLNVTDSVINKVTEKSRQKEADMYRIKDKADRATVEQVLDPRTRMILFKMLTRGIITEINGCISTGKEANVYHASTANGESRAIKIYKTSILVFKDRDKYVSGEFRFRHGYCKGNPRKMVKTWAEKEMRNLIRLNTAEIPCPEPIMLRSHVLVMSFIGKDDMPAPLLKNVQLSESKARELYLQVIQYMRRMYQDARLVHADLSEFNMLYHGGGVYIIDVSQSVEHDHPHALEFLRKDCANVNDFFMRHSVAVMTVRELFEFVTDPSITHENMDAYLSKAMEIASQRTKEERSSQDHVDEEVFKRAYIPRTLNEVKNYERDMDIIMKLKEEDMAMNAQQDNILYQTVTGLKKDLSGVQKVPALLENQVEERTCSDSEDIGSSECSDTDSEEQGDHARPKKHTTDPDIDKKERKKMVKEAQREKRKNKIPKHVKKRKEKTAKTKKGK
The assay can be described thus: Competitive binding affinity to RIOK1 (unknown origin) at 10 uM in presence of ATP relative to control.

The target in assay [6] is T3, Discoidin domain-containing receptor 2 (Homo sapiens) (UniProt Q16832).
T3 sequence (whole entry): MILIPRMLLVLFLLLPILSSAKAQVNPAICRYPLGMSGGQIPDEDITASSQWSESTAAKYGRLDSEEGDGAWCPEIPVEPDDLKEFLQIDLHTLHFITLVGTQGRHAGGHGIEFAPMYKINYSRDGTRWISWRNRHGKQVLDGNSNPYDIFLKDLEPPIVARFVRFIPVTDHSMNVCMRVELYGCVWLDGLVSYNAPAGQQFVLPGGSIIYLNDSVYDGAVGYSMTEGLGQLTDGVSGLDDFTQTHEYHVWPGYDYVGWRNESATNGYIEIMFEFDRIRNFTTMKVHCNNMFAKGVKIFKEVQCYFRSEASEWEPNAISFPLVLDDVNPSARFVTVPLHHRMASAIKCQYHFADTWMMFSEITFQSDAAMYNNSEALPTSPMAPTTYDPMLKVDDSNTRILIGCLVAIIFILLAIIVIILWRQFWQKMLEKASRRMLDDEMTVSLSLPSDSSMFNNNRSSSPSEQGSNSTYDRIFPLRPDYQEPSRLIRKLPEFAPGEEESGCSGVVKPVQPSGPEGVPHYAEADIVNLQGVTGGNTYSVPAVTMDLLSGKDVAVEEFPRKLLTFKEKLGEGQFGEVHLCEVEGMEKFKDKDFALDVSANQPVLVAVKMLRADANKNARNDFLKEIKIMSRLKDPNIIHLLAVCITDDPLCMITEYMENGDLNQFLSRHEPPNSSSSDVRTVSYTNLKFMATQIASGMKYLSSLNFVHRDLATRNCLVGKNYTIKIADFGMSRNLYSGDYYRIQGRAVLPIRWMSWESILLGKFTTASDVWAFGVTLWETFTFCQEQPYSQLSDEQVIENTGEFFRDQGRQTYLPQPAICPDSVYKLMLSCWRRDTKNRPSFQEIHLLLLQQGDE
Kind of assay: Competitive binding affinity to DDR2 (unknown origin) at 10 uM in presence of ATP relative to control.

Chain of Serine/threonine-protein kinase PAK 2 (Homo sapiens) (Q13177 whole entry): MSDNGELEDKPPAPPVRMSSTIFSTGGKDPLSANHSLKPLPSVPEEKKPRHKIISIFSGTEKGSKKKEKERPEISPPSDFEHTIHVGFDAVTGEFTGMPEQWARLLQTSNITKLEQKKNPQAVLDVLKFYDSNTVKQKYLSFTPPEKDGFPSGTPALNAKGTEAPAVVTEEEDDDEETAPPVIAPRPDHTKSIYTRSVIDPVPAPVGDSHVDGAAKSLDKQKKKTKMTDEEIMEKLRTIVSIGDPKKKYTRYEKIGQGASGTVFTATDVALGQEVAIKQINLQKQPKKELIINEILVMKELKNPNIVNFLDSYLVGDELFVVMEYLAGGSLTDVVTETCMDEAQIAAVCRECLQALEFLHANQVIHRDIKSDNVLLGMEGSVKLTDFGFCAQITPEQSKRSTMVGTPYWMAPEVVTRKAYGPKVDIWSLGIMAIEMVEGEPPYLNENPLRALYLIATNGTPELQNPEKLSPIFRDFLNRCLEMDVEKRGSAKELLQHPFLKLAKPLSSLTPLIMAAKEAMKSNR
Chain of Mast/stem cell growth factor receptor Kit (Homo sapiens), P10721 [V559D,T670I] (P10721 whole entry V559D/T670I): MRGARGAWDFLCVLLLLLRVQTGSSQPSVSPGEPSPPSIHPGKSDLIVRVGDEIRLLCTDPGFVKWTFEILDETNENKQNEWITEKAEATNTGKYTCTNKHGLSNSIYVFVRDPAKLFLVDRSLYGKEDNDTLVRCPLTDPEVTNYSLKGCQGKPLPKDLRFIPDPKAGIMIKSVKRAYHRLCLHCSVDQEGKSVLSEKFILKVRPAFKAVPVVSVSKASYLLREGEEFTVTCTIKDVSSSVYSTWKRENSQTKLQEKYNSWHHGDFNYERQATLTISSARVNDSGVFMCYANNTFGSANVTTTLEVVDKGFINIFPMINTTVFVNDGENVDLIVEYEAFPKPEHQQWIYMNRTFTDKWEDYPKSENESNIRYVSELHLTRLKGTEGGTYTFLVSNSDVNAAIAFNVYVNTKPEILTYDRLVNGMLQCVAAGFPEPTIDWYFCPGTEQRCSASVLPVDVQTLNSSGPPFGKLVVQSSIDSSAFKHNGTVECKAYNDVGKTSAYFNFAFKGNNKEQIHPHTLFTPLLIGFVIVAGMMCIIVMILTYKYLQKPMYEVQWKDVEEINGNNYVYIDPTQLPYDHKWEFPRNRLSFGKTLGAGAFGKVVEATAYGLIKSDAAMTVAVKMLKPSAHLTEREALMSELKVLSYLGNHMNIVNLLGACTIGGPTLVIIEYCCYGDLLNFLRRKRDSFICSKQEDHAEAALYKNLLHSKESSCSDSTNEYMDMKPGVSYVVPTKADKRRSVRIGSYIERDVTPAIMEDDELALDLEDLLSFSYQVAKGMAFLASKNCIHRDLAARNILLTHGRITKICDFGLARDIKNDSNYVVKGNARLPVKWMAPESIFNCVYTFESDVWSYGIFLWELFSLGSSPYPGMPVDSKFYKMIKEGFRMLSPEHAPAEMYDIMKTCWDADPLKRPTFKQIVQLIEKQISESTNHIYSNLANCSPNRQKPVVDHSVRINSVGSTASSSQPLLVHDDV
Chain of Epidermal growth factor receptor (Homo sapiens), P00533 [G719S] (P00533 whole entry G719S): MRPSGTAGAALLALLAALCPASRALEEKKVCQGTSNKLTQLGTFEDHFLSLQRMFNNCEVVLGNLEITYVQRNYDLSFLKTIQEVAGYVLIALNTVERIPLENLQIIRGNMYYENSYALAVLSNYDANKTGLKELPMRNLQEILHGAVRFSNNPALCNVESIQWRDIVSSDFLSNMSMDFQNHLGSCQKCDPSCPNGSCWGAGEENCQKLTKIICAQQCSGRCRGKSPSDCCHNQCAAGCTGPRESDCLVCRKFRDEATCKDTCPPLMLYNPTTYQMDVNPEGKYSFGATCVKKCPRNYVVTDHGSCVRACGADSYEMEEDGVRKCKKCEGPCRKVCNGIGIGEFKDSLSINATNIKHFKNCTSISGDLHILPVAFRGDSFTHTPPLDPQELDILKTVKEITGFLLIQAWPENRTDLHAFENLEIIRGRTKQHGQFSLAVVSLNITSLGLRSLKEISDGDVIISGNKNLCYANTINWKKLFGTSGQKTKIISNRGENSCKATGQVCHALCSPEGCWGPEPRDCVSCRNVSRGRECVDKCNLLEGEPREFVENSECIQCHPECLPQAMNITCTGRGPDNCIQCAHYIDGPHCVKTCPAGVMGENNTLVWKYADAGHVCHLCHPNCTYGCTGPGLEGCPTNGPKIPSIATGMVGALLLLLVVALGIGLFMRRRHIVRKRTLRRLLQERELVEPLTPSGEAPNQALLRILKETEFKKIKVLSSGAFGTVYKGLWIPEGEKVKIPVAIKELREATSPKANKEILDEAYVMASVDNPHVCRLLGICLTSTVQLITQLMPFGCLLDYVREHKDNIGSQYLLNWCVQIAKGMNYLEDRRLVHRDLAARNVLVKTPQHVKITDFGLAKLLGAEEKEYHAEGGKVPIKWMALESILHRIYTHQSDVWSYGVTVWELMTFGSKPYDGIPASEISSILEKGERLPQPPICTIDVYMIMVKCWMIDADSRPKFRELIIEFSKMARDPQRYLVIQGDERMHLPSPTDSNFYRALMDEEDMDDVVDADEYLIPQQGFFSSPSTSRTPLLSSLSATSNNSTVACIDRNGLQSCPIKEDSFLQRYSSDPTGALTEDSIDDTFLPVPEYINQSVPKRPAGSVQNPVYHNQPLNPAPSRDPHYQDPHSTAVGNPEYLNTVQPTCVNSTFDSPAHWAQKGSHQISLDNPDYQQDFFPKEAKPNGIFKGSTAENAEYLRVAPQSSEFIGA

As for `O[C@H]1CC[C@H](Nc2nccc(-c3n[nH]c4ccccc34)n2)CC1`, the figures for the inhibition in assay [1], in assay [2] and in assay [3] were 96%, below 50% and 82%, respectively.
For `O[C@H]1CC[C@H](Nc2nccc(-n3ccc4ccccc43)n2)CC1`, the inhibition (in general, how much of the control response was suppressed) in assay [4] was 98%; in assay [1], below 50%; in assay [2], below 50%; in assay [3], below 50%; in assay [5], below 50%; in assay [6] it was below 50%.
`O[C@H]1CC[C@H](Nc2nccc(-n3ncc4ccccc43)n2)CC1`: the inhibition was 96% in assay [4]; 80% in assay [1]; below 50% in assay [2]; below 50% in assay [3]; below 50% in assay [5]; below 50% in assay [6].
As to `O[C@H]1CC[C@H](Nc2nccc(-n3nnc4ccccc43)n2)CC1`, the inhibition in assay [4] is 97%; in assay [1] it was 74%; in assay [2] it was below 50%; in assay [3], below 50%; in assay [5], below 50%; in assay [6] it was below 50%.
For the compound `CS(=O)(=O)CCCOc1cccc2c1ccn2-c1ccnc(N[C@H]2CC[C@H](C(=O)N3CCC(O)CC3)CC2)n1`, in assay [4], the inhibition was above 85%.

These data come from ChEMBL document CHEMBL2424622, “Development of amino-pyrimidine inhibitors of c-Jun N-terminal kinase (JNK): kinase profiling guided optimization of a 1,2,3-benzotriazole lead” (Bioorg Med Chem Lett, 2013).
